The target in assay [1] is T1, Estrogen receptor (Mus musculus) (UniProt O08537+P19785). Briefly: Uterotrophic activity in mice as uterus dry weight (mg)/body weight (g) *100 at 0.2 ug dose. Type of assay: functional, tissue-based. The procedure, abridged: (§1)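 Immature 19-day-old female NMRI mice, groups of 10. Compound dose per animal in olive oil (50 µL) sc on 3 consecutive days. Mice were killed 24 h after the last injection. Uteri were Bouin-fixed 20 h, cleaned, washed with alcoholic LiCl, and dried at 100 °C for 24 h. Effect = uterine dry weight (mg)/body weight (g) ×100; mean ± SD.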
T1 sequence (O08537 whole entry, looked up): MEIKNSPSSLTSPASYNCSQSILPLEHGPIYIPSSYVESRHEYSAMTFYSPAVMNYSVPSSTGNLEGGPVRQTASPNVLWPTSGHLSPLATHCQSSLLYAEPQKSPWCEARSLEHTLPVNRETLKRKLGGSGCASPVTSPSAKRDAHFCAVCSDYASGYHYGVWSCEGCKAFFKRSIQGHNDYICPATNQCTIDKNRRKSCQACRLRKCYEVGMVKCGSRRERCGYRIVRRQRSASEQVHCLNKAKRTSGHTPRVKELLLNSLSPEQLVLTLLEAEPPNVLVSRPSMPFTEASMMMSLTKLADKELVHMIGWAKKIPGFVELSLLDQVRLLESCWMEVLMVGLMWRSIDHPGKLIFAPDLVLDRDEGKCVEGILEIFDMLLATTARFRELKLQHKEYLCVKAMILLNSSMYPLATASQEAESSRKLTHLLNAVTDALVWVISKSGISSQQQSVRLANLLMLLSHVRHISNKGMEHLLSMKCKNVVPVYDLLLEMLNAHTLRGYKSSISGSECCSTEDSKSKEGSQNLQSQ
T1 sequence (P19785 whole entry, looked up): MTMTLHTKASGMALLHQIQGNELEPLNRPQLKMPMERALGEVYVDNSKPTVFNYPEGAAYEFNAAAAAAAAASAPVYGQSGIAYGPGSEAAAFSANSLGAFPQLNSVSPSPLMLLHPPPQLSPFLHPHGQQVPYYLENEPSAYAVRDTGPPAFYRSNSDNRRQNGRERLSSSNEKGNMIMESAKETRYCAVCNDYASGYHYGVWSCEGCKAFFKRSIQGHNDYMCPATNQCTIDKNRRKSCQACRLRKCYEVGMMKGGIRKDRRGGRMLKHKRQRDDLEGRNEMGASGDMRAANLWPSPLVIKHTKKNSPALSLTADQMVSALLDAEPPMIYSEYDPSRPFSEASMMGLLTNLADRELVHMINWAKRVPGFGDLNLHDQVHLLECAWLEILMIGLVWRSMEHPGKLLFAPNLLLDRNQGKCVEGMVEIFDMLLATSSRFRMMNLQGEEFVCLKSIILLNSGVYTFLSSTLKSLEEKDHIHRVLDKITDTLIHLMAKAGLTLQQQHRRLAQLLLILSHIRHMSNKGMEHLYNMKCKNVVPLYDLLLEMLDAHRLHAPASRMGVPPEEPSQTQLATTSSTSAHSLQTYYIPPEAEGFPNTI

Assay [2] concerns the target T1, Estrogen receptor (Mus musculus). Briefly: Uterotrophic activity in mice as uterus dry weight (mg)/body weight (g) *100 at 125 ug dose. It is filed as functional, tissue-based. A digest of the protocol:
as §1

Assay [3] has the same target. Briefly: Uterotrophic activity in mice as uterus dry weight (mg)/body weight (g) *100 at 1 ug dose. It is filed as functional, tissue-based. The procedure, abridged:
as §1

For assay [4] the target is unchanged. Briefly: Uterotrophic activity in mice as uterus dry weight (mg)/body weight (g) *100 at 25 ug dose. It is filed as functional, tissue-based. The procedure, abridged: as §1
Assay [5] has the same target. In words: Uterotrophic activity in mice as uterus dry weight (mg)/body weight (g) *100 at 5 ug dose. Type of assay: functional, tissue-based. A digest of the protocol:
as §1

The species entered for assay [6] is Rattus norvegicus. In words: Change in DMBA-induced mammary carcinoma tumor area in rats at 2.0 mg dose. Type of assay: functional. A digest of the protocol:
(§2)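 Female Sprague-Dawley rats got one 20 mg DMBA dose by gavage at 50 days old and were palpated twice weekly from day 30. Rats were randomized once tumor area exceeded 140 mm². Dose (per kg) was given sc in olive oil, once daily Monday to Thursday and doubled on Friday. Tumor area was taken from caliper measurements of two perpendicular axes, twice weekly. Change per animal is given as median % and range.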

The species named for assay [7] is Rattus norvegicus. In words: Change in DMBA-induced mammary carcinoma tumor area in rats at 0.5 mg dose. Type of assay: functional. A digest of the protocol: as §2
Assay [8] is filed under the species Rattus norvegicus. In words: Change in body weight of DMBA-induced mammary carcinoma tumor bearing rats at 0.5 mg dose. It is filed as functional. A digest of the protocol:
(§3)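 DMBA-induced tumor-bearing Sprague-Dawley rats (20 mg DMBA by gavage at 50 days old), randomized when tumor area exceeded 140 mm². Dose per kg was given sc in olive oil, single dose daily Monday to Thursday, double dose Friday. Body weight was measured twice weekly. Read-out was % change in body weight.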

The species named for assay [9] is Rattus norvegicus. In words: Change in body weight of DMBA-induced mammary carcinoma tumor bearing rats at 2 mg dose. It is filed as functional. The procedure, abridged:
as §3

The species named for assay [10] is Rattus norvegicus. Briefly: Change in DMBA-induced mammary carcinoma tumor area in rats at 0.5 mg dose; -100-346. Type of assay: functional. A digest of the protocol: as §2
The species entered for assay [11] is Rattus norvegicus. In words: Complete remission (%) of DMBA-induced mammary carcinoma tumors in rats at 0.5 mg dose. It is filed as functional. The procedure, abridged: (§4)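 DMBA-induced tumors in Sprague-Dawley rats, entered when tumor area exceeded 140 mm². Dose per kg was given sc in olive oil, daily Monday to Thursday with a double dose Friday. Tumors were measured by calipers twice weekly. Tumor number was counted at the start of the test. Complete remission meant the tumor was no longer palpable. Partial remission meant reduction to ≤50% of initial size. New tumor appearance was recorded.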

Assay [12] is filed under the species Rattus norvegicus. In words: Complete remission (%) of DMBA-induced mammary carcinoma tumors in rats at 2 mg dose. Type of assay: functional. The procedure, abridged: as §4
Assay [13] is filed under the species Rattus norvegicus. In words: Partial remission (%) of DMBA-induced mammary carcinoma tumors in rats at 2 mg dose. It is filed as functional. A digest of the protocol: (§5)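 Female Sprague-Dawley rats, 50 days old, given a single 20 mg DMBA dose in 1 mL olive oil by gavage. Rats were palpated twice weekly from day 30, and those without tumors by day 70 were discarded. Rats were randomized once tumor area exceeded 140 mm². Drug dose was per kg in olive oil (1 mL/kg) sc, single dose Mon–Thu and double dose Fri. Tumor area (caliper, two perpendicular axes) and body weight were measured twice weekly.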

Assay [14] is filed under the species Rattus norvegicus. In words: Percent unchanged DMBA-induced mammary carcinoma tumors in rats at 2 mg dose. Type of assay: functional. A digest of the protocol: as §5
For assay [15], the species on record is Rattus norvegicus. Briefly: Percent unchanged DMBA-induced mammary carcinoma tumors in rats at 0.5 mg dose. It is filed as functional. A digest of the protocol: as §5
For assay [16], the species on record is Rattus norvegicus. In words: Percent progressive DMBA-induced mammary carcinoma tumors in rats at 0.5 mg dose. Type of assay: functional. A digest of the protocol: as §5
For assay [17], the species on record is Rattus norvegicus. In words: Number of DMBA-induced mammary carcinoma tumors in rats at 0.5 mg dose. It is filed as functional. The procedure, abridged:
as §4

For assay [18], the species on record is Rattus norvegicus. In words: Number of DMBA-induced mammary carcinoma tumors in rats at 2 mg dose. It is filed as functional. The procedure, abridged:
as §4

Assay [19] is filed under the species Rattus norvegicus. Briefly: Formation of new DMBA-induced mammary carcinoma tumors in rats at 0.5 mg dose. Type of assay: functional. A digest of the protocol:
as §4

For assay [20], the species on record is Rattus norvegicus. In words: Formation of new DMBA-induced mammary carcinoma tumors in rats at 2 mg dose. Type of assay: functional. The procedure, abridged:
as §4

The species named for assay [21] is Rattus norvegicus. Briefly: Percent progressive DMBA-induced mammary carcinoma tumors in rats at 2 mg dose. It is filed as functional. The procedure, abridged:
as §5

For assay [22], the species on record is Rattus norvegicus. Briefly: Partial remission (%) of DMBA-induced mammary carcinoma tumors in rats at 0.5 mg dose. Type of assay: functional. The procedure, abridged:
as §4

For assay [23], the species on record is Rattus norvegicus. In words: Change in DMBA-induced mammary carcinoma tumor area in rats at 2.8 mg dose; -39-458. Type of assay: functional. The procedure, abridged:
as §2

The species entered for assay [24] is Rattus norvegicus. In words: Change in body weight of DMBA-induced mammary carcinoma tumor bearing rats at 2.8 mg dose. Type of assay: functional. The procedure, abridged: as §3
The species entered for assay [25] is Rattus norvegicus. In words: Percent unchanged DMBA-induced mammary carcinoma tumors in rats at 2.8 mg dose. It is filed as functional. A digest of the protocol:
as §5

For assay [26], the species on record is Rattus norvegicus. In words: Number of DMBA-induced mammary carcinoma tumors in rats at 2.8 mg dose. Type of assay: functional. A digest of the protocol: as §4
The species named for assay [27] is Rattus norvegicus. Briefly: Formation of new DMBA-induced mammary carcinoma tumors in rats at 2.8 mg dose. It is filed as functional. A digest of the protocol: as §4
The species entered for assay [28] is Rattus norvegicus. In words: Percent progressive DMBA-induced mammary carcinoma tumors in rats at 2.8 mg dose. Type of assay: functional. A digest of the protocol: as §5
The species named for assay [29] is Rattus norvegicus. In words: Partial remission (%) of DMBA-induced mammary carcinoma tumors in rats at 2.8 mg dose. Type of assay: functional. A digest of the protocol: as §5
The species named for assay [30] is Rattus norvegicus. Briefly: Change in DMBA-induced mammary carcinoma tumor area in rats at 2 mg dose. It is filed as functional. The procedure, abridged: as §2
The species named for assay [31] is Rattus norvegicus. Briefly: Change in DMBA-induced mammary carcinoma tumor area in rats at 2 mg dose; -100-231. It is filed as functional. The procedure, abridged:
as §2

Assay [32] is filed under the species Rattus norvegicus. In words: Partial remission (%) of DMBA-induced mammary carcinoma tumors in rats. It is filed as functional. A digest of the protocol: as §4

With `CCn1c(-c2ccc(OC(C)=O)cc2)c(C)c2ccc(OC(C)=O)cc21`, the Uterotrophic effect was 20.8 in [1]; 42.4 in assay [2]; 31.6 in [3]; 44.8 in assay [4]; 41.5 in [5]. In addition, the “Change of tumor area” value is recorded as -96% in the assay filed under Rattus norvegicus [6], -74% in the assay filed under Rattus norvegicus [7] and -100% in the assay filed under Rattus norvegicus [10]. Further, the “Change of body weight” value in the assay filed under Rattus norvegicus [8] is -15%; in the assay listed under Rattus norvegicus [9] it was -13%. The Complete remission in the assay filed under Rattus norvegicus [11] is 65%; in the assay filed under Rattus norvegicus [12] it was 70%. Besides, the Partial remission is on record as 23% in the assay filed under Rattus norvegicus [13] and 11% in the assay filed under Rattus norvegicus [22]. Moreover, the figures for the Static tumors in the assay filed under Rattus norvegicus [14] and in the assay filed under Rattus norvegicus [15] were 2% and 15%, respectively. The Progressed tumors is reported as 9% in the assay listed under Rattus norvegicus [16] and 5% in the assay filed under Rattus norvegicus [21]. Moreover, the No. of tumors is recorded as 40 in the assay filed under Rattus norvegicus [17] and 34 in the assay listed under Rattus norvegicus [18]. Further, the New tumors in the assay listed under Rattus norvegicus [19] and in the assay filed under Rattus norvegicus [20] was 6 throughout.
In the case of `CC/C(=C(\c1ccccc1)c1ccc(OCCN(C)C)cc1)c1ccccc1.O=C(O)CC(O)(CC(=O)O)C(=O)O` [TAMOXIFEN CITRATE], in the assay filed under Rattus norvegicus [23], the “Change of tumor area” value is reported as -39%. Also, in the assay filed under Rattus norvegicus [24], the “Change of body weight” value is 0. Moreover, the Static remission in the assay filed under Rattus norvegicus [25] is reported as 27%. The No. of tumors in the assay filed under Rattus norvegicus [26] is recorded as 34. In the assay listed under Rattus norvegicus [27], this molecule had a New tumors of 26. Moreover, in the assay listed under Rattus norvegicus [28], the Progressed tumors was determined as 53. This molecule displayed a Partial remission in the assay filed under Rattus norvegicus [29] of 7%.
On to `CCc1c(-c2ccc(OC(C)=O)cc2)n(CC)c2cc(OC(C)=O)ccc12`, for which the Uterotrophic effect was 25.5 in [1]; 44.7 in assay [2]; 36.2 in assay [3]; 46.4 in assay [4]; 45.6 in assay [5]. Moreover, the “Change of tumor area” value is -95% in the assay filed under Rattus norvegicus [30] and -100% in the assay filed under Rattus norvegicus [31]. Besides, the “Change of body weight” value in the assay filed under Rattus norvegicus [9] is -13%. This molecule yielded a Complete remission in the assay listed under Rattus norvegicus [12] of 74%. The molecule further yielded a Partial remission in the assay filed under Rattus norvegicus [32] of 13%. Also, in the assay listed under Rattus norvegicus [14], the Static tumors is given as 5%. In the assay filed under Rattus norvegicus [18], the No. of tumors turned out to be 36. Besides, in the assay filed under Rattus norvegicus [20], the New tumors stood at 3. Moreover, the Progressed tumors in the assay filed under Rattus norvegicus [21] was 8%.

(Values after ChEMBL document CHEMBL1122517, “2-Phenylindoles. Relationship between structure, estrogen receptor affinity, and mammary tumor inhibiting activity in the rat” (1984).)
